# Compound activity as filed in PubChem.
# DSG3 Ab inh – inhibitors of pemphigus antibody binding to human desmoglein-3; P32926; DSG3-coupled beads, scFv-anti-DSG3-GFP binding, flow cytometry; active compounds read low; binding (percent of control), % at 10 µM; actives 0.48% (n = 310,000); AID 588358;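 active = binding more than 3 SD below its plate's average and above zero; inconclusive = below that plate limit but binding exactly zero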;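 note: hits lower antibody fragment binding to DSG3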
# Target sequence (P32926 whole entry, looked up, the tested form may be a part): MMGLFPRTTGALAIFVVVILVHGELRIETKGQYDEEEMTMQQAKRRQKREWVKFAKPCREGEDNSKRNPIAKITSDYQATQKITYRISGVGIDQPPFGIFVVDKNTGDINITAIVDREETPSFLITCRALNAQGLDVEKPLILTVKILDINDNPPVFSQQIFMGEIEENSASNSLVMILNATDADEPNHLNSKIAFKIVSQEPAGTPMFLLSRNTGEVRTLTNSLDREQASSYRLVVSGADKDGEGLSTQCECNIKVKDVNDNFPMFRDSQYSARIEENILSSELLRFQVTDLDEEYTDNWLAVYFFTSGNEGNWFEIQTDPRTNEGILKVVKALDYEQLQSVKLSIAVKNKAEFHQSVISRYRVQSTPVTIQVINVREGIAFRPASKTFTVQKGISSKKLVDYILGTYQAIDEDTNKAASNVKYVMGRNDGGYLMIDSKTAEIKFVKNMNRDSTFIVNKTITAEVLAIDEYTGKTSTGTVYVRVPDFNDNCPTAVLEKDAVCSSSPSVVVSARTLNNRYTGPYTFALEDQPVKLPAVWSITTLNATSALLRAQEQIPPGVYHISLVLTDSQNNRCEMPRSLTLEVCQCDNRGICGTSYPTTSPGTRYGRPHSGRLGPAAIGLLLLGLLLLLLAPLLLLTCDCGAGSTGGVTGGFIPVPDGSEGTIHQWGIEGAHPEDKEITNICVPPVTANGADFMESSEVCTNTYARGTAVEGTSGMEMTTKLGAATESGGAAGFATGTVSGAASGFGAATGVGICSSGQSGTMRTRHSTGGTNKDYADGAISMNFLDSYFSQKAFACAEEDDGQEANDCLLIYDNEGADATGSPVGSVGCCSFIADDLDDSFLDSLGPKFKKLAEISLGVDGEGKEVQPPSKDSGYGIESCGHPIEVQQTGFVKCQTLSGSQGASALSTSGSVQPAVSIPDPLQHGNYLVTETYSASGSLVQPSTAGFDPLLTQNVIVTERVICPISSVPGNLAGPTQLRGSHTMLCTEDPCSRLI
# NALP1 yeast inh – inhibitors of NALP1 inflammasome in yeast | inhibition, % at 10 µM | S. cerevisiae NALP1/ASC/caspase-1 growth, X-gal OD620, 72 h | AID 2071 | actives 0.61% (n = 280,000); in the data active = inhibition mostly above about 24%, no sharp cut-off; inactive = mostly below about 32%
# PolyA inhibitor – yeast polyadenylation inhibition; activity score, % at 12 µM; actives 0.02% (n = 300,000); S. cerevisiae SKY197-pL101 polyadenylation reporter, beta-gal luminescence; efflux-impaired pdr1/pdr3 knockout yeast; score 100 = 6 SD above DMSO;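 active = lowest replicate activity score at least 50, where 100 means six control SD above control mean; inconclusive = lowest score under 50 but half or more replicates reach 50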;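 note: yeast exposed to compound for 9 h at 30 °C; higher score means more reporter readthrough which indicates perturbed polyadenylation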
# Arrestin-AP2 inh – blocks beta-arrestin peptide binding to AP2 adaptin. FITC-arrestin peptide / GST-AP2 beads, flow cytometry; AP2 beta2 appendage carries R879A mutation. inhibition, % at 10 µM. actives 0.31% (n = 340,000). AID 504490;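 active = inhibition above a set limit, near 3 SD of compounds lacking own fluorescence, cut at about 54% in these data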;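 note: plate controls were DMSO wells for no effect and 5 µM unlabelled arrestin peptide for full effect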
#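 System: GST-AP2 R879A bound to glutathione beads, E. coli-expressed. Also added: 50 nM FITC-arrestin peptide. Schedule: compound with beads 12 min RT, then probe 1 h RT. Signal: bead flow cytometry, FITC channel. Read-out basis: percent response.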
# NLRP3 yeast inh – blocks the NALP3 inflammasome reconstituted in yeast; actives 0.39% (n = 330,000); Yeast reconstituted NLRP3/ASC/caspase-1, beta-gal luminescence, 24 h; inhibition, % at 10 µM;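 active = inhibition of 50% or more; inactive = inhibition below 50%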;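 note: plate controls were induced DMSO wells for no effect and uninduced yeast grown without galactose for full effect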
# ALR H2O2 inh – blocks human ALR sulfhydryl oxidase activity; purified ALR, DTT oxidation, H2O2 HRP-luminol luminescence; inhibition, % (test concentration not listed); actives 3.8% (n = 290,000); AID 485317;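 active = mean replicate inhibition above about 79%, with every replicate also reaching it, limit read from the data; inconclusive = only one of the two criteria met; inactive = mean below limit and not every replicate reaching it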
# * = called active by the depositor; ? = inconclusive; · = not tested or not shown. Only some compounds are listed: those with a hit (about 4.6% of all), similar ones and a draw of the others.
SMILES,DSG3 Ab inh,NALP1 yeast inh,PolyA inhibitor,Arrestin-AP2 inh,NLRP3 yeast inh,ALR H2O2 inh
Nc1ccccc1Nc1ccc([N+](=O)[O-])cc1[N+](=O)[O-],110,17,-14,2,9,·
COc1ccc(N2CCC(CNC(=O)Nc3ccc(OC)cc3OC)C2)cc1 (stereo unspecified),108,-2,?,36,4,85*
CCCCOC(=O)CCN1C(=O)/C(=C2\SC(=S)N(CCC(=O)OCCCC)C2=O)SC1=S,84,30,19,27,16,-5
Cc1cc(NS(=O)(=O)c2ccc(NC(=O)Nc3cccc(Cl)c3)cc2)no1,98,5,2,3,-11,98*
Nc1ncnc2c1ncn2[C@@H]1O[C@H](CNC(=O)[C@@H]2CCC(=O)N2)[C@@H](O)[C@H]1O,101,·,·,-6,·,·
Cc1ccc(N/N=C(\C#N)C(=N)N2CCOCC2)cc1,82,20,-21,3,19,98*
O=C(Nc1ccc([N+](=O)[O-])cc1)C1CC1(c1ccccc1)c1ccccc1 (stereo unspecified),98,19,16,48,6,·
O=C1CC/C=C\C[C@@H](CC(=O)N(CCO)Cc2ccccc2)C(=O)N[C@H](Cc2c[nH]c3ccccc23)CO1,103,·,·,-8,12,4
COc1ccccc1N1CCN(C(=O)C2CCN(S(=O)(=O)c3ccccc3F)CC2)CC1,112,·,·,-14,17,0
O=C(CSc1nc(N2CCCCC2)nc(N2CCCCC2)n1)N1CCN(c2ccccc2)CC1,100,5,-20,-8,·,·
OCCN(CCO)CC(O)CN(c1ccccc1)c1ccccc1 (stereo unspecified),105,29,-11,-9,13,99*
COc1ccc(N2CCN(C(c3cccs3)C(C)NS(=O)(=O)c3ccccc3)CC2)cc1 (stereo unspecified),94,37,-8,7,3,18
O=c1c(-c2ccco2)[n+]([O-])c2ccccc2n1OCc1ccccc1,105,37*,-9,12,14,16
C[C@H](NC(=O)c1ncn2c1C(=O)N(C)CC2)C(=O)OC(C)(C)C,101,·,·,·,·,·
C=C(C)CNC(=S)N/N=C/c1ccc([N+](=O)[O-])cc1,98,32*,-4,24,21,-1
Cn1nnc2sc3c(c2c1=O)CCCC3,79*,-6,-8,5,-30,-22
CC(=O)Nc1ccc(NC(=O)CSc2nc(N)c(NC(=O)c3ccco3)c(=O)[nH]2)cc1,101,-4,0,43,0,99*
C=CCn1c(-c2ccc(N)cc2)nc2ccccc21,111,-12,-7,21,4,95*
COc1cc(C(=O)NC(=S)Nc2ccc3[nH]c(=O)[nH]c3c2)cc(OC)c1OC,102,-9,5,2,13,-2
Cc1ccc2c(c1)c1c(n2CC(O)CNC2CCCCC2)CCCC1 (stereo unspecified),117,21,-19,3,19,99*
Cc1ccc(C(=O)NC(=S)NNC(=O)COc2ccc([N+](=O)[O-])cc2)cc1,94,-7,-7,20,22,99*
CCN(CC)c1ccc(NC(=O)CN2CCN(c3ccc(F)cc3)CC2)cc1,104,13,4,20,6,79*
Cc1ccc(NC(=O)c2c(Cl)n(C)c3ccccc23)cc1,107,15,11,23,17,-2
Cc1ccc(C(=O)Nc2scc(-c3ccccc3)c2C(=O)O)o1,124,4,-3,5,-7,·
CC(NC(=O)c1ccco1)C(=O)OCC(=O)N1CCCCCC1 (stereo unspecified),100,·,·,0,14,·
SMILES,DSG3 Ab inh,NALP1 yeast inh,PolyA inhibitor,Arrestin-AP2 inh,NLRP3 yeast inh,ALR H2O2 inh
COc1cc(OC)c(C(=O)OCC(=O)Nc2cccc(S(=O)(=O)NC3=NCCCCC3)c2)cc1OC,102,·,·,-7,·,·
O=c1cc(CN2CCOCC2)c2ccc(O)c(O)c2o1,108,-11,-2,0,-8,99*
NS(=O)(=O)c1ccc(CCNC(=O)c2cc(-c3ccccn3)nc3ccc(Br)cc23)cc1,94,41*,-5,-10,20,-26
CC(=O)N1CCN(c2cc(-c3ccccc3)nc3cc(-c4cccc(Cl)c4)nn23)CC1,106,·,·,·,·,·
Cc1ccccc1S(=O)(=O)Oc1cccc2c(O)cccc12,104,24,-6,13,11,99*
COc1ccc(C(=O)/C=C/Nc2ccc(S(=O)(=O)Nc3onc(C)c3C)cc2)cc1,101,22,6,2,16,97*
O=C(O)CCn1c2c(c3ccccc31)CCCC2,99,6,-16,7,20,99*
CC(=O)c1cccc(NC(=O)Cn2cnc(S(=O)(=O)N3CCC(C)CC3)c2)c1,82*,14,-17,-2,0,-9
Cn1c(SCC(=O)c2cc3ccccc3o2)nnc1-c1ccccc1,99,17,-11,8,20,97*
CC(C)CC(O)(CC(C)C)C(=O)NNc1ccccc1,100,-95,-1,2,2,99*
NNC(=O)c1ccc(O)cc1O,91,15,-4,-2,9,99*
O=C(CCC(=O)N1CCN(c2cccc(Cl)c2)CC1)N1CCN(c2ccccc2)CC1,106,17,11,-5,19,98*
CC(NCC(O)COC1CCC(C(C)(C)C)CC1)c1ccccc1 (stereo unspecified),109,25*,-51,3,32,-5
Cc1ccccc1C(=O)N1CCN=C1SCc1ccc([N+](=O)[O-])cc1,101,-11,-33,18,3,·
O=C1NC(Cc2ccccc2)c2nc3ccc(Br)cc3c(=O)n2-c2cc(Cl)ccc21 (stereo unspecified),·,·,·,·,-2,-8
CCc1ccc(NC(=O)CCS(=O)(=O)c2cccc3nsnc23)cc1,·,5,6,24,14,-8
COc1ccc(CC(=O)NNC(=O)c2ccccc2)cc1OC,99,·,·,2,6,·
CC1(C)C2CCC1(CS(=O)(=O)Nc1ccccc1)C(=O)C2 (stereo unspecified),113,8,15,-1,2,-3
Cc1ccc(NC(=O)COc2ccc(/C(N)=N/O)cc2)cc1C,97,32,-4,8,-14,99*
CCN=c1scc(-c2ccc3c(c2)NC(=O)CO3)n1N=C1CCCC1,136,-6,6,21,7,91*
N#CC1=C(N)Oc2n[nH]c(-c3cccs3)c2C1c1ccncc1 (stereo unspecified),·,13,0,-2,0,·
c1ccc2c(c1)N1CCN=C1N2CCN1CCCCC1,108,-3,-14,8,3,19
O=C(Nc1ccc(N2CCOCC2)cc1)c1ccc2nc(-c3ccco3)c(-c3ccco3)nc2c1,2.0*,44,9,2,21,·
C/C(=C\C(=O)c1ccc(Br)cc1)Nc1ccc(Cl)cc1,78*,30,-15,-6,7,-10
